Screening results (PubChem BioAssay)
Kir21 inh = Kir2.1 (mouse) channel inhibition; HEK293-Kir2.1, FluxOR thallium flux fluorescence; active compounds read low; AID 1672; P35561; 310,000 tested, 0.85% active; B-score at 10 µM;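 active means fluorescence ratio B-score at or below minus 3 SD of library scores, with starting-brightness B-score within 2 SD, cut at about -4.2 in these data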;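 further: channel flux triggered by added potassium and thallium sulfate stimulus; B-score of peak minus minimum fluorescence over baseline after thallium stimulus; more negative B-score means stronger Kir2.1 block with less thallium influx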
KCNK3 inh = human KCNK3 channel inhibition, primary screen; O14649; CHO-KCNK3 thallium flux, FluxOR fluorescence; active compounds read low; B-score at 10 µM; 340,000 tested, 0.84% active; AID 602410;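 active means B-score under library mean minus 4 SD, starting fluorescence ratio at most library mean plus 5 SD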;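 further: more negative B-score means stronger inhibition of thallium flux through KCNK3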
KCNK9 inh = inhibitors of human KCNK9 two-pore domain potassium channel | Q9NPC2 | HEK293 KCNK9, FluxOR thallium flux fluorescence; active compounds read low | B-score at 10 µM | 310,000 tested, 1.2% active | AID 488922;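 active means ratio B-score over 3 SD below the library mean, with starting fluorescence within 5 SD of its mean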;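 further: negative B-score means less thallium flux so channel inhibition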
KCNQ1 act = human KCNQ1 channel potentiation or activation; P51787; CHO-K1 KCNQ1, thallium flux FluxOR fluorescence; active compounds read high; B-score at 10 µM; 310,000 tested, 0.35% active; AID 2648;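 active means fluorescence ratio B-score, a plate-corrected score, at least three library SD, with initial intensity B-score within 5 SD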
Target sequence (P51787 whole entry, looked up): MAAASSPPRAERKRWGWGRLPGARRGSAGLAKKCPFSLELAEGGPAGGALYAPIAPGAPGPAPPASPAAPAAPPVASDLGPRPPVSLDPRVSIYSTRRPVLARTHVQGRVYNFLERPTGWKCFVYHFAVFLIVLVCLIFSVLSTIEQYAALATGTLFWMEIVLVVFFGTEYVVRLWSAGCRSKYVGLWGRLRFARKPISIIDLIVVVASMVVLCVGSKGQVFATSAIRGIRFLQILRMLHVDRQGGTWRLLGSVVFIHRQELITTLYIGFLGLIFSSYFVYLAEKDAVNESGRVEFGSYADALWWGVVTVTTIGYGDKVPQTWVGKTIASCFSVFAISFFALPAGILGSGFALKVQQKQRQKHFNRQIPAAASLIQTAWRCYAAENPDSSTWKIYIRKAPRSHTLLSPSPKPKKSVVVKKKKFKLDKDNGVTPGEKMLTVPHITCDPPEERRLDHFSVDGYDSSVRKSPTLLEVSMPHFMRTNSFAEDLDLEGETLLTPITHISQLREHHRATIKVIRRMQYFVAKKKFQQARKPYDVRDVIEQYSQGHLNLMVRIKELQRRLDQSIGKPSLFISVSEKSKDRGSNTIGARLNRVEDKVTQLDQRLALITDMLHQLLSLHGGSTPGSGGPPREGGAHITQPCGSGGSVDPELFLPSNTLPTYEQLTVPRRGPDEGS
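assay system = KCNQ1-transfected CHO-K1 cells | medium = assay buffer with matched DMSO | probe or stimulus = depolarizing K+/Tl+ stimulus, K2SO4 and Tl2SO4 each 12.5 mM in 5x stock | dosing = single dose | incubation = dye 90 min, compound 20 min, room temperature | detection = kinetic FluxOR fluorescence, 10 s baseline plus 110 s post-stimulus | evaluation = ratio B score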
hERG protect = shields human hERG channel from block by proarrhythmic agents | CHO-hERG, FluxOR thallium flux, dofetilide IC70 present | 310,000 tested, 0.51% active | Q12809 | activation (rescue from dofetilide block), less the hit threshold, % at 10 µM;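 active means activation above the mean of controls blocked by dofetilide plus 5 SD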;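 further: thallium influx through hERG after potassium depolarization seen as dye fluorescence rise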
KCNQ1 inh = inhibitors of human KCNQ1 potassium channel; 310,000 tested, 1.3% active; CHO-K1 KCNQ1, FluxOR thallium flux fluorescence; active compounds read high; B-score at 10 µM; AID 2642; P51787;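 active means compounds whose thallium flux B-score, printed positive for inhibition, exceeds three library SD while starting fluorescence stays within three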;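 further: channel opened by potassium depolarization with thallium stimulus after 20 min compound exposure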
KCNK9 inh conf = confirmation of human KCNK9 potassium channel inhibitors. shares compounds with KCNK9 inh. inhibition, % at 10 µM. AID 492992. 4,900 tested, 43% active. HEK293 KCNK9 cells, FluxOR thallium flux fluorescence;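 active means thallium signal inhibited by more than 5 SD of the compound-free buffer control wells, on both duplicate plates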;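 further: 0% = assay buffer control wells without compound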
Kir2-1 spec = tests whether KCNK9 modulators also affect mouse Kir2.1; shares compounds with KCNK9 inh; Kir2.1 cells, FluxOR thallium flux fluorescence; inhibition, % at 10 µM; 4,900 tested, 4% active; AID 492993;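 active means thallium signal drop more than 5 SD beyond the mean of the no-compound control wells, seen in both duplicate plates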;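 further: signal is fluorescence rise after thallium addition divided by baseline fluorescence; plate controls were assay buffer only for no effect and full block by chlorpromazine control for full effect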
HEK293 Tl ctr = second check of KCNK9 modulator effects in non-induced HEK293 cells | 4,900 tested, 40% active | shares compounds with KCNK9 inh | inhibition, % at 10 µM | FluxOR thallium flux;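 active means thallium signal drop beyond 5 SD of the untreated control mean, on both duplicate plates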;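 further: plate controls were buffer only IC0 wells for no effect and SID17386958 at its maximal inhibitory level for full effect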
KCNK3 inh conf = human KCNK3 channel inhibition, confirmation assay | shares compounds with KCNK3 inh | CHO-KCNK3 thallium flux, FluxOR fluorescence; 0% buffer, 100% carvedilol maximal block | ratio percent of control, % at 10 µM | 2,400 tested, 99% active;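 active means ratio percent of control, averaged over triplicates, above buffer control mean plus 5 SD, cut at about 64% in these data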;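 further: ratio is the fluorescence rise from min to max over baseline after thallium stimulus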
KCNK3 uninduced = counter-screen for KCNK3 inhibitors: effect in non-induced cells; shares compounds with KCNK3 inh; non-induced KCNK3 parental cells, FluxOR thallium flux; active compounds read low; thallium flux ratio (lower = more inhibition) at 10 µM; 2,400 tested, 40% active; AID 651747;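 active means thallium flux ratio, averaged over three wells, more than 5 SD below the buffer control mean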;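 further: host cells are CHO cells without KCNK3 induction; ratio is peak minus trough fluorescence over baseline then normalized to buffer controls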
* marks the source's active call; other numbers are inactive results; i = inactive; x = not tested or not shown. This is a sample that favours compounds with a hit; in the whole collection about 3.7% have one here.

SMILES | Kir21 inh | KCNK3 inh | KCNK9 inh | KCNQ1 act | hERG protect | KCNQ1 inh | KCNK9 inh conf | Kir2-1 spec | HEK293 Tl ctr | others
Cc1ccccc1C(=O)N1CC1C (stereo not drawn) | x | i | x | x | x | x | x | x | x
COc1ccc(O)c(CN2CCCC(C(=O)c3sccc3C)C2)c1 (stereo not drawn) | -2.5 | i | i | i | -27 | i | x | x | x
COc1ccc(OCC(=O)N2CCCC(N3CCN(c4ccccc4C)CC3)C2)cc1 (stereo not drawn) | -1.7 | i | i | i | -13 | i | i | i | i
COC12CCC3(CC1C(C)(O)C(C)(C)C)[C@H]1Cc4ccc(OC5OC(C(=O)O)[C@@H](O)C(O)[C@H]5O)c5c4[C@@]3(CCN1CC1CC1)C2O5 (stereo partly drawn) | x | i | x | x | x | x | x | x | x
Cc1ccc(CN2CCCN(Cc3ccccc3C)S2(=O)=O)cc1 | -1.9 | -10* | -6.8* | i | 4 | i | x | x | x | KCNK3 inh conf=121*;KCNK3 uninduced=i
CC(C)(C)C(=O)C(Oc1ccc(Cl)cc1)n1cncn1 (stereo not drawn) | x | i | x | x | x | x | x | x | x
CCN(CC)c1ccc(/C=C/[N+](=O)[O-])cc1 | -10 | -14* | i | i | -45 | 6* | x | x | x | KCNK3 inh conf=133*;KCNK3 uninduced=0.09*
O=C(Nc1ccc2ccccc2c1)c1nn(C23CC4CC(CC(C4)C2)C3)cc1Br | -0.03 | i | i | i | -12 | i | i | i | i
Cc1ccc(CN2CCSc3ccc(C(=O)N4CCC5(CC4)OCCO5)cc32)cc1 | -0.73 | i | i | i | -10 | i | x | x | x
CCN1CCN(Cc2ccc(C)cc2)CC1 | 1.9 | i | i | i | -4 | i | x | x | x
CN1CCN(Cc2ccc3ccccc3c2)CC1 | 0.63 | i | i | i | -4 | i | x | x | x
COc1ccc(C(=O)C2CCCN(Cc3ccon3)C2)c(OC)c1 (stereo not drawn) | -1.3 | i | i | i | -4 | i | x | x | x
Cn1cc(C(=O)NCc2ccccc2)c2ccccc21 | -1.7 | i | i | i | 3 | i | x | x | x
C#CC1(OC(=O)c2ccccc2)CC(C)N(C)CC1C (stereo not drawn) | -2 | i | i | i | -8 | i | x | x | x
O=C(COc1ccccc1Cl)N1CCCC(N2CCN(c3ccc(F)cc3)CC2)C1 (stereo not drawn) | 0.16 | i | i | i | -15 | i | i | i | i
O=[N+]([O-])c1ccc(N2CCCCCC2)c2nonc12 | -9 | i | i | i | -21 | i | x | x | x
C#CC[N+]1(C)[C@@H]2CC(OC(=O)C(CO)c3ccccc3)C[C@H]1C(O)C2 (stereo partly drawn) | 1.2 | i | i | i | -8 | i | x | x | x
O=C(c1ccc(Cl)cc1)C1CCCN(Cc2ccc3ncccc3c2)C1 (stereo not drawn) | -0.38 | i | i | i | -28 | i | i | i | i
Cc1nn(Cc2ccccc2Cl)c(Cl)c1C(=O)OCC(=O)NC(=O)NC1CCCCC1 | 0.91 | i | i | i | -8 | i | i | i | i
CC(=NCCN1CCCCC1)c1c(O)n(-c2ccccc2)c(=O)[nH]c1=O | -1.3 | i | i | i | -10 | i | i | i | i
CC(C)(C)NC(=O)NC(=O)CN1CC=C(c2ccccc2)CC1 | 0 | i | i | i | -9 | i | i | i | i
O=C(Cc1c[nH]c2ccccc12)NNCc1ccc(N(CCCl)CCCl)cc1 | x | i | x | x | x | x | x | x | x
COc1ccccc1OCCCn1cc(C(C)=O)c2ccccc21 | -2.3 | i | i | i | -20 | i | x | x | x
COC(=O)COc1ccc(/C=C2\C(=O)NC(=S)N(c3ccc(C)cc3)C2=O)cc1OC | 0.48 | i | i | i | -3 | i | x | x | x
COC(=O)Cn1cc(C(=O)c2ccccc2F)c2ccccc21 | 0.4 | i | i | i | -7 | i | x | x | x
SMILES | Kir21 inh | KCNK3 inh | KCNK9 inh | KCNQ1 act | hERG protect | KCNQ1 inh | KCNK9 inh conf | Kir2-1 spec | HEK293 Tl ctr | others
Cc1cc2c(cc1C)NP(=S)(c1ccccc1)N2 | x | i | x | x | x | x | x | x | x
Cc1nc(Cl)sc1C(=O)Nc1ccc2ccccc2c1 | 2.3 | i | i | i | -7 | i | x | x | x
CP(=O)(Nc1ccccc1)C(Cl)(Cl)Cl (stereo not drawn) | -0.52 | i | i | i | -3 | i | x | x | x
N#Cc1ccc(NC(=O)CCNC(=O)c2ccco2)cc1Cl | -0.98 | -10* | i | i | -10 | i | x | x | x | KCNK3 inh conf=95*;KCNK3 uninduced=0.15*
CCOc1ccc(C(C)=O)cc1Cn1ccsc1=N | -0.43 | i | i | i | -7 | i | x | x | x
Brc1cc2c(cc1CN1CCN(c3ccccc3)CC1)OCCO2 | -0.15 | i | i | i | -4 | i | i | i | i
FC(F)(F)c1ccc2c(c1)N(CCCN1CCN(CCCl)CC1)c1ccccc1S2 | -0.52 | i | i | i | -14 | i | i | i | i
COC(=O)C1=C(c2ccc(OC)c(OC)c2)C[C@@H]2CC[C@H]1N2C(=O)NCCOc1ccc(OC)cc1 | x | i | x | x | x | x | x | x | x
CSc1ncc(CN2CCCC(C(=O)c3cccc(Cl)c3)C2)cn1 (stereo not drawn) | 0.14 | i | i | i | -2 | i | i | i | i
Cc1ccc(OCC(=O)N2CCCC(N3CCN(c4ccc(F)cc4)CC3)C2)cc1 (stereo not drawn) | 1 | i | i | i | -15 | i | x | x | x
CCN(CC)C(=O)c1ccc(NC(=O)Nc2ccccc2F)cc1 | -1.7 | -9.1* | i | i | -9 | i | x | x | x | KCNK3 inh conf=85*;KCNK3 uninduced=0.16*
O=C(CN1CC=C(c2ccccc2)CC1)NC(=O)NC1CCCCC1 | -1.5 | i | i | i | -9 | i | i | i | i
